Measured values taken from ChEMBL document CHEMBL1135527, “Synthesis and evaluation of 2'-substituted 4-(4'-carboxy- or 4'-carboxymethylbenzylidene)-N-acylpiperidines: highly potent and in vivo active steroid 5alpha-reductase type 2 inhibitors” (J Med Chem, 2002).

How the values were obtained:
[1] = biological target: T1, 3-oxo-5-alpha-steroid 4-dehydrogenase 2 (Homo sapiens, UniProt P31213); assay: Inhibition of Steroid 5-alpha-reductase type 2 from human benign prostatic hyperplasia (BPH) tissue
T1 sequence (P31213 whole entry): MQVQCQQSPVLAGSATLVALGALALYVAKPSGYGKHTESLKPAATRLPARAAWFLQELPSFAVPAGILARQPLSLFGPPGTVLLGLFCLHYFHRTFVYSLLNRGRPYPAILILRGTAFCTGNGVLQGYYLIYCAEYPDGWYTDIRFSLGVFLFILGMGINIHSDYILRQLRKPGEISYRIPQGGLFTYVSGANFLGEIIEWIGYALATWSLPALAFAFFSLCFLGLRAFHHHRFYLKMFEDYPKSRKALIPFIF
Procedure, shortened: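 Human BPH prostate 105000g pellet (nuclei, mitochondria, microsomes) prepared in citrate buffer pH 5.5. Incubation of about 125 μg protein for 30 min at 37 °C in 40 mM citrate pH 5.5 with 100 μM NADPH, 0.21 μM [1,2-³H]testosterone and 2% DMSO. Reaction stopped with NaOH, steroids extracted with ether, T/DHT separated by radio-HPLC. Single 10 μM test or IC50; duplicates.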

[2] = biological target: T2, 3-oxo-5-alpha-steroid 4-dehydrogenase 2 (Rattus norvegicus, UniProt P31214); assay: Inhibition of Steroid 5-alpha-reductase type 2 of rat ventral prostate (RVP); type: tissue-based, Prostate gland
T2 sequence (P31214 whole entry): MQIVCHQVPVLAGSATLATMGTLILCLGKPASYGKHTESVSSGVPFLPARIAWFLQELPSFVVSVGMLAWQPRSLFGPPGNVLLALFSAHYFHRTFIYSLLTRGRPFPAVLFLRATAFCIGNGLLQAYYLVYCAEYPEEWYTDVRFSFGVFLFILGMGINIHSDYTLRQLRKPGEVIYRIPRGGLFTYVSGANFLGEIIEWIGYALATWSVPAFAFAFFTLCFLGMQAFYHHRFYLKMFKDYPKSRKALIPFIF
Procedure, shortened: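 Type 2 source: rat ventral prostate homogenized in citrate buffer pH 5.5, 105000g pellet. About 250 μg protein incubated 30 min at 37 °C in 40 mM citrate pH 5.5 with 200 μM NADPH, 0.21 μM [1,2-³H]testosterone and 2% DMSO. NaOH stop, ether extraction, radio-HPLC of T/DHT. Result given as % inhibition at 10 μM or IC50, run in duplicate.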

[3] = biological target: T3, 3-oxo-5-alpha-steroid 4-dehydrogenase 1 (Rattus norvegicus, UniProt P24008); assay: Inhibition of Steroid 5-alpha-reductase type I from rat ventral prostate (RVP); type: tissue-based, Prostate gland
T3 sequence (P24008 whole entry): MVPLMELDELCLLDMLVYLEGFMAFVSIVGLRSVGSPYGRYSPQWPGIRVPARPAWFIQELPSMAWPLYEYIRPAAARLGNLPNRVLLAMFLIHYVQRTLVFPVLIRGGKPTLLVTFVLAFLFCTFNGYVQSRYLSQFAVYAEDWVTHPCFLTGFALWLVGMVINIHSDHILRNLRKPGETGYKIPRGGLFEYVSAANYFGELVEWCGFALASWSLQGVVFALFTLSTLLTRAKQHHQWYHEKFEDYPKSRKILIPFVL
Procedure, shortened: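 Rat ventral prostate 105000g pellet made in 20 mM phosphate pH 6.6 with […] and 1 mM DTT at 0–4 °C. About 250 μg protein incubated 30 min at 37 °C in 40 mM phosphate pH 6.6 with 200 μM NADPH, 0.21 μM [1,2-³H]testosterone and 2% DMSO. Ether extraction, radio-HPLC of T and DHT. % inhibition at 10 μM or IC50; duplicates.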

[4] = biological target: T4, 3-oxo-5-alpha-steroid 4-dehydrogenase 1 (Homo sapiens, UniProt P18405); assay: In vitro inhibitory activity against Steroid 5-alpha-reductase type I of human DU 145 prostatic tumor cell line
T4 sequence (P18405 whole entry): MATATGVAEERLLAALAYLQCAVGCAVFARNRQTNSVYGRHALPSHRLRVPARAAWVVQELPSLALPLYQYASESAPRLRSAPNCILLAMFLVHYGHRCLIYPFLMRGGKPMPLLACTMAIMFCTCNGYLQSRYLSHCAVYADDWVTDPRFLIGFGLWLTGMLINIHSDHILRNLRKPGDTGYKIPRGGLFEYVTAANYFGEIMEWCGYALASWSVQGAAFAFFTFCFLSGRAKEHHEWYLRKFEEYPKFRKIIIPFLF
Procedure, shortened: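 Intact human prostatic carcinoma DU145 cells (type 1 enzyme source), seeded at 180 000 cells/well and left to adhere overnight, incubated 6 h at 37 °C in 5% CO2 with compound in DMSO in complete medium; substrate tritiated androstenedione 5 nM. Medium extracted with diethyl ether, steroids separated by radio-HPLC. Screened at 10 μM, duplicate; product formed as % of uninhibited control.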

CC(C)(C)NC(=O)[C@H]1CC[C@H]2[C@@H]3CC[C@H]4NC(=O)C=C[C@]4(C)[C@H]3CC[C@]12C [FINASTERIDE]
IC50 [1]: 5 nM
IC50 [2]: 11 nM
IC50 [3]: 10 nM
IC50 [4]: 41 nM
